SUMO Mot1 rescue: blocks SUMOylation pathway, rescuing yeast Mot1-301 growth. growth rescue, % at 18.8 µM. actives 1% (n = 320,000). S. cerevisiae Mot1-301 growth rescue, ATP luminescence, 38.5C; percent above DMSO median, 100 means doubled;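 active = every valid replicate shows activation above 250% relative to neutral control wells; inactive = the rest, any valid replicate at or below 250%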
IMP-1 inhibitor: blocks Pseudomonas aeruginosa IMP-1 metallo-beta-lactamase; purified IMP-1, nitrocefin hydrolysis, epi-absorbance fluorescence; inhibition, % at 5.6 µM; actives 0.45% (n = 290,000);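 active = inhibition above the mean plus 3 SD of all compounds in the same screening run, cut at about 4.5% in these data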
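Material – recombinant IMP-1 enzyme, purified · Amount – IMP-1 0.2 nM before substrate addition · Medium – HEPES buffer pH 7.1 with ZnSO4 and Brij 35 · Timing – 25 °C, 15 min preincubation, 25 min reaction · Measured by – plate fluorescence quenching by hydrolysis product, ex 480/em 530 nm · Read-out – percent enzyme inhibition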
NALP1 yeast inh: blocks the NALP1 inflammasome reconstituted in yeast | inhibition, % at 10 µM | S. cerevisiae NALP1/ASC/caspase-1 growth, X-gal OD620, 72 h | actives 0.61% (n = 280,000) | AID 2071; in the data active = inhibition mostly above about 24%, no sharp cut-off; inactive = mostly below about 32%
UBC9 SUMO inh: blocks human SUMOylation mediated by UBC9; P63279; HTRF SUMOylation assay, SAE1/SAE2 + UBC9, in vitro; inhibition, % at 35 µM; actives 0.36% (n = 290,000); AID 2006; in the data active = inhibition above about 50%, passing the limit was not always enough
Target sequence (P63279 whole entry, looked up): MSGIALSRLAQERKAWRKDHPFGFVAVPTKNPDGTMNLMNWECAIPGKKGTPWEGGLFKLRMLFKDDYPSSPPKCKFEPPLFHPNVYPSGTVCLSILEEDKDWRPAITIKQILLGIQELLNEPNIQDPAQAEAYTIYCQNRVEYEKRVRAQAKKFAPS
DNA FID counter: counter-screen for HCV NS3 helicase inhibitors: DNA intercalator displacement; DNA fluorescent intercalator displacement, fluorescence; inhibition, % at 7.9 µM; actives 0.17% (n = 290,000); AID 1845; in the data active = inhibition above about 37%;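 also: higher means more ethidium bromide displaced from hairpin DNA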
VIM-2 inh: blocks Pseudomonas aeruginosa VIM-2 metallo-beta-lactamase. purified VIM-2, nitrocefin hydrolysis, epi-absorbance fluorescence. inhibition, % at 5.6 µM. actives 0.89% (n = 290,000);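 active = inhibition above the mean of all tested compounds plus 3 SD, cutoff set per screening run, cut at about 7.5% in these data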;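 also: red hydrolysis product quenches plate fluorescence so inhibitors raise well fluorescence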
Mot1 SUMO dose: yeast SUMO pathway inhibition in dose response; shares compounds with SUMO Mot1 rescue; S. cerevisiae Mot1-301 galactose growth, ATP luminescence, 24 h; -100 = growth of slx-deleted rescue strain; growth activity, percent, % at 42 µM; 2,300 tested, under 10 active; AID 493004;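 active = Signal drops as the depositor expects, and the fitted half-maximal dose is no more than ten times the top valid tested dose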;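 also: more negative values mean stronger growth rescue toward the control strain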
Hits are given with their value; . = inactive; / = not tested or not shown; + = active, no number; ! = a repeat was not active. In the library only some 2.9% were active in any assay of this set; here they are far more common.

SMILES | SUMO Mot1 rescue | IMP-1 inhibitor | NALP1 yeast inh | UBC9 SUMO inh | DNA FID counter | VIM-2 inh | Mot1 SUMO dose
NC(=O)c1cccc2cc3ccccc3cc12 | 625 | . | . | . | . | . | .
CN/C(=C/[N+](=O)[O-])NCCSCc1ccc(CN(C)C)o1 | 860.2! | . | . | . | . | . | .
Cc1ccccc1C(=O)/C=C1\NC(=O)CS1 | 368 | . | . | . | . | . | .
CC(=O)Nc1cccc2c1C(=O)N(c1ccccc1C)C2=O | 518 | . | . | . | . | . | .
Cc1ccc(NC(=O)CC2CS(=O)(=O)CC2CC(=O)Nc2ccc(C)c(C)c2)cc1C (centres undefined) | 440 | . | . | . | . | . | .
COc1ccc2c(c1)OC[C@H]1[C@H]2N2C(=O)c3cc(OC)c(OC)cc3NC(=O)[C@@]2(C)[C@H]1c1ccccc1 | 485.2 | / | / | / | / | / | .
CC1C(=O)CC(c2ccccc2)NC1c1ccccc1 (centres undefined) | 788.9 | . | . | . | . | . | .
O=S(=O)(NCCN1CCCC1)c1cccc2cccnc12 | 814.6 | . | . | . | . | . | .
COc1cc(/C=N/NC(=S)Nc2cccc(S(=O)(=O)N(C)C)c2)cc(OC)c1O | . | . | . | . | . | . | /
O=C(Nc1ccc(Br)cc1Br)c1cccc2c1C(=O)N(C1CCCCC1)C2 | . | . | . | . | . | . | /
O=C(NCC(c1cccs1)N1CCOCC1)c1ccccc1NS(=O)(=O)c1cc([N+](=O)[O-])ccc1Cl (centres undefined) | 504.1 | . | . | . | . | . | .
NC(=O)NC(=O)CSc1nc(C2CCCCC2)n(-c2ccccc2)n1 | 685 | . | . | . | . | . | .
CCC(C)(C(=O)NC1CCCCC1)N(C(=O)CNC(=O)c1ccccc1)c1c(C)n(C)n(-c2ccccc2)c1=O (centres undefined) | . | . | . | . | . | . | /
CCC(=O)N(Cc1ccc2c(c1)OCO2)Cc1cc2cc(OC)ccc2[nH]c1=O | 375.6 | . | . | . | . | . | .
O=C(CCCN1C(=O)/C(=C/c2ccccc2)SC1=S)NCCCn1ccnc1 | . | . | . | . | . | . | /
O=C(/C=C/c1cn(-c2ccccc2)nc1-c1cccnc1)N1CCCC1 | / | . | . | . | . | . | /
CC(=O)Cc1nsc(Nc2cccc(C)c2)n1 | 901 | . | . | . | . | . | .
CC1CCC2(CC1)NC(=O)N(CC(=O)Nc1sc3c(c1C(N)=O)CCC3)C2=O (centres undefined) | . | . | . | . | . | . | /
COc1cccc(/C=C2/C(=O)NN(c3ccc(Br)cc3)C2=O)c1O | 528 | . | . | . | . | . | .
O=C(COC(=O)c1ccco1)NCc1ccc(F)cc1 | . | . | . | . | . | . | /
CC(=O)c1cccc(NC(=O)COC(=O)c2n[nH]c3ccccc23)c1 | . | . | . | . | . | . | /
Cc1ccc(NC(=O)c2ccc3c(c2)S(=O)(=O)c2ccccc2C3=O)cc1S(=O)(=O)N1CCOCC1 | . | . | / | . | . | . | /
CC(=O)c1ccccc1C(=O)N1CCCC(N2CCN(Cc3ccc4c(c3)OCO4)CC2)C1 (centres undefined) | 360 | . | . | . | . | . | .
COC(=O)c1ccc(N2NC(=O)/C(=C/c3cc(OC)c(O)c(OC)c3)C2=O)cc1 | . | . | . | . | . | . | /
Cc1ccc(S(=O)(=O)N2[C@@H](c3ccccc3F)C(C(=O)O)=CC[C@H]2c2ccc3c(c2)OCO3)cc1 | 497 | / | / | / | / | / | .
SMILES | SUMO Mot1 rescue | IMP-1 inhibitor | NALP1 yeast inh | UBC9 SUMO inh | DNA FID counter | VIM-2 inh | Mot1 SUMO dose
CCN1CSC(=S)N(Cc2ccc(OC)cc2)C1 | + | . | . | . | . | . | .
CC(C)(C)CC(=O)Nc1cc(S(=O)(=O)N2CCOCC2)ccc1N1CCCC1 | 508.4 | . | . | . | . | . | .
CCn1c(C)nc2cc(C(=O)N/N=C/c3cccc(OC)c3O)ccc21 | . | . | . | . | . | . | /
Cc1nc(N(C)C)c2sc(=S)n(-c3ccccc3)c2n1 | . | . | . | . | . | . | /
O=C(NCc1ccccn1)C1Nc2ccc(C(F)(F)F)cc2C2C=CCC12 (centres undefined) | 561.7 | / | / | / | / | / | .
CCOC(=O)N1CCN(C(=O)c2c(N)no[n+]2[O-])CC1 | . | . | . | . | . | . | /
COC(=O)c1c(C)cc(O)c(C=O)c1O | 567 | / | / | / | / | / | .
COc1ccc(CCNC(=O)c2ccc3c(c2)NC(=O)C(CSCc2cc(C)ccc2C)N3)cc1OC (centres undefined) | . | . | . | . | . | . | /
Cc1ccc(-c2nnc(SCC#N)n2N)cc1 | + | . | . | . | . | . | .
O=C(c1ccc(F)cc1)C(CN1CCOCC1)c1ccccc1 (centres undefined) | 372 | . | . | . | . | . | .
Cc1cc2c(c(SCC(=O)NCc3ccccc3Cl)n1)C(=O)OC2 | . | . | . | . | . | . | /
CCCCn1c(N)c(N(CC)C(=O)c2c(CC)noc2C)c(=O)[nH]c1=O | . | / | / | / | / | / | /
COC(=O)CCC(=O)OC1(C)C(=O)C2=CN(CCc3c[nH]c4ccccc34)C(c3ccc(OC)cc3)=CC2=C(Br)C1=O (centres undefined) | 419 | / | / | / | / | / | .
COc1cc(NC(=S)N2CCN(C(=O)C3CCCO3)CC2)c(OC)cc1Cl (centres undefined) | 370 | . | . | . | . | . | .
O=C(CSc1nnc(COc2ccccc2Cl)o1)NC(=O)NC1CCCC1 | 392 | . | . | . | . | . | .
Cc1sc(NC(=O)c2ccco2)c(C(c2ccc(F)cc2)N2CCN(C)CC2)c1C (centres undefined) | 405 | . | . | . | . | . | .
Cc1ccc2c(c1)C(=O)N1[C@H]3c4cc(Cl)ccc4OC[C@@H]3[C@H](c3ccccc3)[C@]1(C)C(=O)N2 | . | / | / | / | / | / | /
C=CCNC(=S)N(C1CCCCC1)C1CCCCC1 | . | . | . | . | . | . | /
C(=N\N1CCN(C2c3ccccc3-c3ccccc32)CC1)/c1ccncc1 | + | . | . | . | . | . | .
O=C(Nc1ccccc1)c1ccc2c(c1)OCCO2 | . | . | . | . | . | . | /
C[C@@]12C(=O)Nc3cc(Cl)ccc3C(=O)N1[C@H]1c3ccccc3OC[C@@H]1[C@@H]2c1ccccc1 | 454 | / | / | / | / | / | .
COc1ccc(CC(=O)NCC2CCCN(Cc3cc(OC)cc(OC)c3)C2)cc1 (centres undefined) | . | . | . | . | . | . | /
Cc1cccc(NC(=O)CC2CCC2)c1 | . | . | . | . | . | . | /
COc1ccc(N(CC(=O)O)S(=O)(=O)c2c(C)n[nH]c2C)cc1 | . | . | . | . | . | . | /
O=[N+]([O-])c1cc(Cl)cc2c1nc(NCCO)c1ccccc12 | . | . | . | . | . | . | /

Source: PubChem (several laboratories)
